Source: PubChem
Hits are enriched below; roughly 3.5% of the tested compounds scored in any of these assays.
MrgX1 agonist = agonists of human MrgX1 receptor, primary screen, HEK293 cells, Fluo-4 calcium flux; B-score at 10 µM; Mas-related G-protein coupled receptor member X1 (Homo sapiens), Q96LB2; hit rate 0.44% among 310,000; Fluo-4 calcium fluorescence, agonist mode; active compounds read high; AID 588627, 2011;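 active = calcium response B-score plate-corrected fluorescence ratio at least 3 library SD, with starting fluorescence B-score inside 5 SD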
Target sequence (Q96LB2 whole entry, looked up): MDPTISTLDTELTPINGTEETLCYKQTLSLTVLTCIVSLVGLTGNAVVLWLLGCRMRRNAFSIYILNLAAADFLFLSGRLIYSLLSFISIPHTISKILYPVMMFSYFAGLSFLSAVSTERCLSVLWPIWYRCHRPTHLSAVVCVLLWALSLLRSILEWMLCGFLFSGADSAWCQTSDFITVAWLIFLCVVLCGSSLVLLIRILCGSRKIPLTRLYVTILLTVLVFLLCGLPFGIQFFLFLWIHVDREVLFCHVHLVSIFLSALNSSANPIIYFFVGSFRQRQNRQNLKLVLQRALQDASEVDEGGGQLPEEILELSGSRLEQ
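System – MrgX1-expressing HEK293 cells · Incubation – cells plated overnight, dye loaded 0.5 h 37 °C, 0.5 h room temperature · Technique – kinetic Fluo-4 NW fluorescence of intracellular calcium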
MrgX1 antagonist = antagonists of human MrgX1 receptor, primary screen, HEK293 cells, Fluo-4 calcium flux; Mas-related G-protein coupled receptor member X1 (Homo sapiens), Q96LB2; BAM8-22 antagonism; active compounds read low; B-score at 10 µM; hit rate 1.3% among 310,000; AID 588676, 2011;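 active = calcium-response B-score plate-corrected more than 3 library SD below zero, starting fluorescence within 5 deviations, no agonist response on first addition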;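 also: peak minus trough fluorescence over baseline after final BAM8-22 challenge near maximal dose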
MrgX1 allo act = positive allosteric modulators of MrgX1, primary screen, HEK293 cells, Fluo-4 calcium flux | Mas-related G-protein coupled receptor member X1 (Homo sapiens), Q96LB2 | FDSS; active compounds read high | B-score at 10 µM | hit rate 0.63% among 310,000;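 active = plate-corrected calcium response at least 3 library SD above typical, normal starting fluorescence, not activating the receptor alone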;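 also: compound read alongside a low EC10 to EC30 dose of BAM8-22 agonist; peak minus trough fluorescence over baseline measured at the second addition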
RGS4 block = RGS4 inhibitors, primary screen, cell-based, HEK293 M3R inducible RGS4, calcium flux. Regulator of G-protein signaling 4 (Homo sapiens), P49798. Fluo-4 calcium flux; active compounds read high; triggered by carbachol at its EC20. B-score at 10 µM. hit rate 0.45% among 310,000. AID 463165, 2010;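 active = B-score, a plate-corrected calcium signal, over three deviations above library mean, with baseline fluorescence within five deviations of library mean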;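 also: RGS4 expression induced by doxycycline in cells with stable M3 receptor; B-score is computed from the integrated fluorescence ratio over baseline after carbachol; higher B-score means a larger calcium signal and so more RGS4 inhibition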
Target sequence (P49798 whole entry, looked up): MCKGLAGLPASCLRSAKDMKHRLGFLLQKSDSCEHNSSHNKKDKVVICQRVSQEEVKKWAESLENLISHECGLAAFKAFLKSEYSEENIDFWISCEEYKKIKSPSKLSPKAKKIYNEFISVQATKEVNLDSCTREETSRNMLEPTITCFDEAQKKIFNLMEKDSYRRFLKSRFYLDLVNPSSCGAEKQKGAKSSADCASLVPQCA
RGS4 act = RGS4 potentiators or activators, primary screen, cell-based, HEK293 M3R inducible RGS4, calcium flux; carbachol calcium flux Fluo4; active compounds read low; B-score at 10 µM; hit rate 0.92% among 310,000; AID 463111, 2010;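 active = B-score of the integrated calcium signal more than 4 SD below the library mean, with starting fluorescence not abnormally high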;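 also: negative B-score means reduced calcium response which marks RGS4 activation or potentiation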
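Test system: HEK293 cells with stable M3R and inducible RGS4; also added: carbachol at ECmax as muscarinic agonist stimulus; schedule: dye loading 30 min 37 °C, buffer rest 30 min RT; technique: kinetic calcium fluorescence imaging with Fluo4-AM dye, 2 µM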
Numbers without * were called inactive; i = inactive; nt = no result given.

SMILES	MrgX1 agonist	MrgX1 antagonist	MrgX1 allo act	RGS4 block	RGS4 act
CCc1ccc(NSc2ccccc2[N+](=O)[O-])cc1	i	i	6.6*	i	-8.2*
C[C@H]1c2cccc(O)c2C(O)=C2C(=O)[C@]3(O)C(O)=C(C(N)=O)C(=O)[C@@H](N(C)C)C3[C@@H](O)C21 (some centres not stated)	i	-6.8*	i	i	i
N#C/C(=C\c1cccs1)C(=O)Nc1nccs1	44*	i	i	i	i
Cc1ccc(Cl)cc1NC(=O)COC(=O)CC1CC2CCC1C2 (configuration not stated)	i	i	i	i	i
C#CCOCCOCCOCCNc1nc(N2CCN(C(=O)CCCCCCCCCCNC(=O)[C@H](CCCCN)n3cc(C[C@@H](C)CC)nn3)CC2)nc(N2CCN(C(=O)CCCCCCCCCCNC(=O)[C@H](CCCN=C(N)N)n3cc(C[C@@H](C)CC)nn3)CC2)n1	35*	i	i	nt	nt
COc1ccccc1N1CCN(C(=O)c2sc3nc(C)nc(N4CCN(c5ccccn5)CC4)c3c2C)CC1	i	i	i	i	-8.2*
Cc1ccc([C@@H]2CC=C(C(=O)O)[C@H](c3ccccc3F)N2S(=O)(=O)c2ccc(C)cc2)cc1	i	i	8.9*	nt	nt
CCOC(=O)C1=C(c2ccccc2)NC(=S)NC1c1ccc(C)c([N+](=O)[O-])c1 (configuration not stated)	i	-4.9*	i	i	i
CCOC(=O)c1cccc(N/C=C/C(=O)c2ccc(OC)c(OC)c2)c1	i	i	i	i	-8.3*
O=c1c(Cl)c(NCc2ccccc2Cl)cnn1C12CC3CC(CC(C3)C1)C2	i	i	i	i	i
COCCN1CCN(C(=O)c2ccc3nc(Cc4ccc(OC)c(OC)c4)oc3c2)CC1	i	-5.9*	i	i	i
COc1ccc(C2CC(C(F)(F)F)n3nc(CO)c(Cl)c3N2)cc1OC (configuration not stated)	i	i	i	i	i
O=C(CCl)c1cc2c3c(c1)CC(=O)N3CCC2	27*	i	i	17*	i
CC(Cc1cccs1)NC(=O)Nc1cccc(Cl)c1 (configuration not stated)	i	i	i	i	i
Cc1nc(SCC(=O)N2c3ccccc3Sc3ccccc32)n[nH]1	i	i	i	i	i
O=C(Nc1ccccc1N1CCOCC1)C1CCN(S(=O)(=O)c2ccccc2F)CC1	i	i	i	i	i
C/C(=N\Nc1cc(C(F)(F)F)ccc1Cl)c1ccncc1	i	i	i	i	-7.6*
O=C(Nc1ccc(S(=O)(=O)N2CCCCC2)cc1)c1ccc(CN2CCOCC2)cc1	i	-7.7*	i	i	i
C=CCc1cccc2cc(C(=O)Nc3cccc(C(=O)O)c3)c(=O)oc12	i	i	7.6*	i	i
CC12CC(NC(=O)N1c1cccc(C(=O)NCc3ccc4c(c3)OCO4)c1)c1cc(Cl)ccc1O2 (configuration not stated)	i	-7*	i	i	i
Cc1ccc2c(c1)c(C1=c3ccccc3=NC1=O)c(O)n2C	i	i	i	i	i
COc1ccc(C2NS(=O)(=O)OCC2C)cc1 (configuration not stated)	i	i	i	i	i
CSCCC(NC(=O)c1ccccc1Br)C(=O)NCC(c1ccco1)N1CCCCC1 (configuration not stated)	i	i	i	i	i
COc1ccc(CNC(=O)CN2C(=O)COc3ccc(S(=O)(=O)N4CCC(C)CC4)cc32)cc1	i	i	i	i	i
Cc1ccccc1S(=O)(=O)Oc1ccc2ccc(O)cc2c1	i	i	i	i	-8.9*
SMILES	MrgX1 agonist	MrgX1 antagonist	MrgX1 allo act	RGS4 block	RGS4 act
Cc1onc(-c2ccccc2Cl)c1C(=O)N1CCc2ccccc2C1	i	i	i	i	-7.3*
Cc1cccc(Nc2nc(N)nc(CSc3nccc(C)n3)n2)c1	i	i	i	i	i
N#C/C(=C\c1ccc(O)c(O)c1)C(=O)NCCCc1ccccc1	i	i	6.7*	i	i
COc1ccc(O[C@H]2C=C[C@@H](c3ccccc3)O[C@@H]2CO/N=C(\C)CCC(=O)OC[C@H]2O[C@H](c3ccccc3)C=C[C@@H]2Oc2ccc(OC)cc2)cc1	i	-7.2*	i	i	i
COc1ccccc1NC(=O)/C(C#N)=C/c1cc([N+](=O)[O-])ccc1N1CCCC1	i	-6.6*	i	i	i
CC(C)c1ccc(OCC(=O)NNC(=S)NC(=O)c2ccco2)c(Br)c1	i	i	i	i	-9.5*
CC(=O)CCc1oc2ccc(C)cc2c1-c1ccc(C)o1	i	i	i	i	i
O=C1CC(N2CCN(Cc3ccc(Cl)cc3)CC2)C(=O)N1CCc1ccccc1 (configuration not stated)	i	i	i	i	i
CC(=O)Nc1ccc(S(=O)(=O)N(Cc2ccco2)Cc2cc3ccccc3[nH]c2=O)cc1	i	i	i	i	i
CC(C)CNC(=S)NC(=O)c1ccc([N+](=O)[O-])cc1	i	i	10*	i	i
CCOC(=O)c1ccc(CNCc2ccc(C)cc2)cc1	i	i	i	i	i
O=C(Cc1cccc2ccccc12)Nc1ccc(Br)cc1C(=O)O	i	-6.3*	i	i	i
O=C(N/N=C/c1ccc(OC(=O)c2ccccc2Cl)cc1)c1cc(O)cc(O)c1	i	i	i	i	-7.6*
CCCOc1ccc(NC(=O)Cc2ccc(S(=O)(=O)N3CCOCC3)s2)cc1OCCC	i	-4.7*	i	i	i
COc1ccccc1CN1CCNC(=O)C1CC(=O)NC1CCCCCC1 (configuration not stated)	i	i	i	i	i
O=C(Cc1cccs1)N1CCCC(c2nc3c(nnn3Cc3ccc(F)cc3)c(=O)[nH]2)C1 (configuration not stated)	i	i	i	i	i
O=C(O)c1ccccc1NSc1ccccc1[N+](=O)[O-]	i	i	i	i	i
O=C1Nc2ccccc2N(O)N1c1ccc(Cl)cc1	i	i	i	i	i
Cc1cc(SCC(=O)c2ccc3c(c2)OCO3)nc2ccccc12	i	i	i	i	i
C[n+]1c(/C=C/c2ccc(O)cc2)ccc2ccccc21	i	i	i	i	i
CN(C)CC/C=C1/c2ccccc2Sc2c(O)cc(Cl)cc21	i	i	i	i	-7.3*
